Assay results reported in ChEMBL document CHEMBL4229472, “Surface Probing by Fragment-Based Screening and Computational Methods Identifies Ligandable Pockets on the von Hippel-Lindau (VHL) E3 Ubiquitin Ligase” (J Med Chem, 2018).

Legend:
[1] = biological target: Von Hippel-Lindau disease tumor suppressor/Elongin B/Elongin C (Homo sapiens, UniProt P40337); assay: (§1) Binding affinity to N-terminal His6 tagged VHL (54 to 213 residues)/ELoC (17 to 112 residues)/EloB (1 to 120 residues) (unknown origin) complex expressed in Escherichia coli BL21(DE3) assessed as dissociation constant by ITC method
[2] = biological target: Von Hippel-Lindau disease tumor suppressor/Elongin B/Elongin C (Homo sapiens) (UniProt P40337+Q15370+Q15369); assay: as §1, with “change in melting temperature at 1 mM” for “dissociation constant”, “Sypro orange dye based differential scanning fluorimetric analysis” for “ITC method”
In short: (§2)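 Thermal shift screen with each fragment tested as a singleton. Unfolding temperature is followed with a fluorescent dye that binds preferentially to unfolded protein. For line 1 the target is VCB alone. For line 3 it is VCB preincubated with HIF-1α peptide (VCBH), which separates binders of the HIF site from binders elsewhere in the complex.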

[3] = biological target: T1, von Hippel-Lindau disease tumor suppressor/Elongin-C/Elongin-B/HIF1A (Homo sapiens) (UniProt Q16665+P40337+Q15370+Q15369); assay: Binding affinity to N-terminal His6 tagged VHL (54 to 213 residues)/ELoC (17 to 112 residues)/EloB (1 to 120 residues)/HIF-1alpha (unknown origin) complex expressed in Escherichia coli BL21(DE3) assessed as change in melting temperature at 1 mM in presence of DEALA-Hyp-YIPMDDDFQLRSF by differential scanning fluorimetry
[4] = biological target: T1, von Hippel-Lindau disease tumor suppressor/Elongin-C/Elongin-B/HIF1A (Homo sapiens); assay: Binding affinity to N-terminal His6 tagged VHL (54 to 213 residues)/ELoC (17 to 112 residues)/EloB (1 to 120 residues)/HIF-1alpha (unknown origin) complex expressed in Escherichia coli BL21(DE3) assessed as change in melting temperature at 1 mM by Sypro orange dye based differential scanning fluorimetric analysis; in short: as §2

Compound	Kd [1]	ΔTm [2]	ΔTm [3]	ΔTm [4]
O=C1CCSc2ccc(Cl)cc21	6.7 mM	> 0.5 °C	1.2 °C	> 0.5 °C
OCc1ccc(-n2cccc2)cc1	5 mM	> 0.5 °C		> 0.5 °C
COC(=O)c1cc2occc2[nH]1		> 0.5 °C	0.7 °C	> 0.5 °C
